From ChEMBL document CHEMBL4257575, “Discovery of Novel Flavonoid Dimers To Reverse Multidrug Resistance Protein 1 (MRP1, ABCC1) Mediated Drug Resistance in Cancers Using a High Throughput Platform with "Click Chemistry"” (J Med Chem, 2018) come the findings set out here.

The target in this data set is Multidrug resistance-associated protein 1 (Homo sapiens, UniProt P33527). Put plainly: Inhibition of MRP1 in human 2008/MRP1 cells assessed as potentiation of doxorubicin-induced cytotoxicity by measuring cell survival at 2 uM after 5 days by MTS assay relative to control. The data set is classed as cell-based. The settings on record: 120 h. The procedure, abridged:
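2008/MRP1 cells (retroviral human MRP1 transfectant; RPMI 1640, 10% FBS) at 4,000 per well, with 100 nM doxorubicin plus crude, unpurified click products in DMSO: 2 µM in the primary screen, 1 µM in the secondary. Incubated 5 days at 37 °C. MTS/PMS added for 2 h at 37 °C, absorbance read at 490 nm. % survival is relative to wells without DOX or product. Run in triplicate, at least three experiments.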
On the technique in general: Formazan colour is commonly taken as a measure of viable cells.

Molecules are shown by their SMILES.

Chain of Multidrug resistance-associated protein 1 (P33527 whole entry): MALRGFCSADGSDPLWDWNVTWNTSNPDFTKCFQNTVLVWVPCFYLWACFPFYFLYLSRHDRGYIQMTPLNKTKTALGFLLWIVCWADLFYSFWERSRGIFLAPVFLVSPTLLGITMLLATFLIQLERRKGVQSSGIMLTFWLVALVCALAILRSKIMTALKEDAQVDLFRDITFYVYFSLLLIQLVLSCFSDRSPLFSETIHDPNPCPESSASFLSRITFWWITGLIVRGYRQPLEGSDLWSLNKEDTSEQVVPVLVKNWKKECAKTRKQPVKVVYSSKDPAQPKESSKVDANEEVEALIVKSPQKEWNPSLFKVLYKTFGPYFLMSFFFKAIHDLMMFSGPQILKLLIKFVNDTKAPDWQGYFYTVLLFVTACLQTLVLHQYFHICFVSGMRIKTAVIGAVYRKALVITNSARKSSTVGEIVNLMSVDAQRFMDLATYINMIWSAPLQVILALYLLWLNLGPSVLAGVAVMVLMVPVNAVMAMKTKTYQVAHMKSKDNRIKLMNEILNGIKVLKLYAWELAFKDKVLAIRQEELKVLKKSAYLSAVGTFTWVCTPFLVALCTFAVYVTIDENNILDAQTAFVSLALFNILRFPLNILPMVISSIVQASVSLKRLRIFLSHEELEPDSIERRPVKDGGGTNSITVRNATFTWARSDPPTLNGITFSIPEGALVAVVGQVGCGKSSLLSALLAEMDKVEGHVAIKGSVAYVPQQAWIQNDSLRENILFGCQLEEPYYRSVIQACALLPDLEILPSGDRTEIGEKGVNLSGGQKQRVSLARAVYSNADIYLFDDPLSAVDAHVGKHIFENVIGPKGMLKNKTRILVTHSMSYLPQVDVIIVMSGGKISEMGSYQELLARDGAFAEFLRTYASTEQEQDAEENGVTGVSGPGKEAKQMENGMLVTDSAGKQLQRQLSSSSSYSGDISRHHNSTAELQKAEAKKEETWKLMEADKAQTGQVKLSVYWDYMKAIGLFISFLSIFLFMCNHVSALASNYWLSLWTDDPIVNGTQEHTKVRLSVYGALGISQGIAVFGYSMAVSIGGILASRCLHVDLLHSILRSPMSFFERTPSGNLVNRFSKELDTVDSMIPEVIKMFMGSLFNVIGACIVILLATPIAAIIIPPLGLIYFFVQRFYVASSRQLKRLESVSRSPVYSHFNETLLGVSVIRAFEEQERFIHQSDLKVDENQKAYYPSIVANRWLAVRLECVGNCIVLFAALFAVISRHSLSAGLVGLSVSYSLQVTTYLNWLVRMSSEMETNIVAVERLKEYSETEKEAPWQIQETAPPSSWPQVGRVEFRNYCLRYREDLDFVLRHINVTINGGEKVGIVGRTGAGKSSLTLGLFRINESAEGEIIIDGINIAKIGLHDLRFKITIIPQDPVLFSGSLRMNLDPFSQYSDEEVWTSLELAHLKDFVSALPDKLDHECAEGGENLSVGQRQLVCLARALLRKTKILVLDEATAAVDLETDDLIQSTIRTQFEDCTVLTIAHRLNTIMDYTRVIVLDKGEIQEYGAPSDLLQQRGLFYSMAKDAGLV

As to `O=c1cc(-c2ccc(OCCCc3cn(CCOc4cccc5c(=O)cc(-c6ccccc6)oc45)nn3)cc2)oc2cc(F)ccc12`, the Survival is 77%.
Next, `Cc1ccc2oc(-c3ccc(OCCOCCOCCn4cc(CN(Cc5cn(CCOCCOCCOc6ccc(-c7cc(=O)c8cc(C)ccc8o7)cc6)nn5)Cc5cn(CCOCCOCCOc6ccc(-c7cc(=O)c8cc(C)ccc8o7)cc6)nn5)nn4)cc3)cc(=O)c2c1`: 71%; `O=C(/C=C/c1ccc(OCCCCc2cn(CCOCCOc3ccc(-c4oc5ccccc5c(=O)c4OCc4ccccc4)cc3)nn2)cc1)c1ccccc1O`: 72%; `Cc1ccc2oc(-c3ccc(OCCOCCOCCn4cc(CNc5ccccc5)nn4)cc3)cc(=O)c2c1`: 86%.
With `O=Cc1ccc(OCCCCc2cn(CCOc3cccc4c(=O)cc(-c5ccccc5)oc34)nn2)cc1`, the Survival was 83%.
With `O=c1cc(-c2ccc(OCCOCCOCCn3cc(-c4cccc(-c5cn(CCOCCOCCOc6ccc(-c7cc(=O)c8cc(F)ccc8o7)cc6)nn5)c4)nn3)cc2)oc2ccc(F)cc12`, the Survival was 72%.
Turning to `O=c1cc(-c2ccccc2)oc2cc(OCCOCCn3cc(CN4CCN(Cc5cn(CCOCCOc6ccc7oc(-c8ccccc8)cc(=O)c7c6)nn5)CC4)nn3)ccc12`, the Survival was 99%.
As for `O=c1c(OCc2ccccc2)c(-c2ccc(OCCOCCn3cc(CN4CCN(Cc5cn(CCOCCOc6ccc(-c7oc8ccccc8c(=O)c7OCc7ccccc7)cc6)nn5)CC4)nn3)cc2)oc2ccccc12`, the Survival stood at 58%.
With `O=c1cc(-c2ccccc2)oc2cc(OCCOCCn3cc(-c4ccc(-c5cn(CCOCCOc6ccc7oc(-c8ccccc8)cc(=O)c7c6)nn5)cc4)nn3)ccc12` the figure was 79%; with `O=c1cc(-c2ccc(OCCOCCOCCn3cc(CCCOc4ccc5c(=O)cc(-c6ccccc6)oc5c4)nn3)cc2)oc2ccccc12`, 54%.
With `COCOc1cc(OCc2ccccc2)c2c(=O)cc(-c3ccc(OCCCc4cn(CCOCCOc5ccc(-c6oc7ccccc7c(=O)c6OCc6ccccc6)cc5)nn4)cc3)oc2c1` the figure was 88%.
Next, `O=C1c2ccccc2C(=O)N1CCc1cn(CCOCCOc2ccc3c(=O)cc(-c4ccccc4)oc3c2)nn1`: 51%.
Take `CCc1ccc(O)c(C(=O)/C=C/c2ccc(OCCCCc3cn(CCOCCOCCOc4ccc5c(=O)cc(-c6ccccc6)oc5c4)nn3)cc2)c1`: the Survival is 79%.
For `O=C(/C=C/c1ccc(OCCCCc2cn(CCOCCOc3ccc(-c4oc5ccccc5c(=O)c4OCc4ccccc4)cc3)nn2)cc1)c1ccc(F)cc1O`, the Survival amounted to 69%.
For `O=c1cc(-c2ccccc2)oc2cc(OCCOCCn3cc(CN(Cc4ccccc4)Cc4cn(CCOCCOc5ccc6oc(-c7ccccc7)cc(=O)c6c5)nn4)nn3)ccc12`, the Survival came out at 76%.
With `O=c1cc(-c2ccc(OCCCc3cn(CCOCCOc4ccc(-c5oc6ccccc6c(=O)c5OCc5ccccc5)cc4)nn3)cc2)oc2ccc(F)cc12` the figure was 97%; with `Cc1ccc2oc(-c3ccc(OCCOCCOCCn4cc(CN5CCN(Cc6cn(CCOCCOCCOc7ccc(-c8cc(=O)c9cc(C)ccc9o8)cc7)nn6)CC5)nn4)cc3)cc(=O)c2c1`, 103%.
On to `C#CCCCCOc1ccc2c(=O)cc(-c3ccccc3)oc2c1`, for which the Survival was determined as 99%.
With `O=c1cc(-c2ccccc2)oc2cc(OCCOCCn3cc(COCCOc4ccc5c(=O)cc(-c6ccccc6)oc5c4)nn3)ccc12`, the Survival is reported as 60%.
Regarding `COc1cccc(COc2c(-c3ccc(OCCCCc4cn(CCOCCOc5ccc(-c6oc7ccccc7c(=O)c6OCc6cccc(OC)c6)cc5)nn4)cc3)oc3ccccc3c2=O)c1`, the Survival is on record as 57%.
Turning to `O=c1cc(-c2ccc(OCCOCCn3cc(CN4CCN(Cc5cn(CCOCCOc6ccc(-c7cc(=O)c8ccccc8o7)cc6)nn5)CC4)nn3)cc2)oc2ccccc12`, the Survival is 116%.
On to `[N-]=[N+]=NCCOCCOCCOc1ccc(-c2cc(=O)c3cc(F)ccc3o2)cc1`, for which the Survival is given as 85%.
In the case of `O=c1cc(-c2ccccc2)oc2cc(OCCCc3cn(CCOc4cccc5c(=O)cc(-c6ccccc6)oc45)nn3)ccc12`, the Survival is 56%.
